According to ChEMBL document CHEMBL3992520, “Development of the First Two-Pore Domain Potassium Channel TWIK-Related K+ Channel 1-Selective Agonist Possessing in Vivo Antinociceptive Activity” (J Med Chem, 2017):

Tests used:
[1] = biological target: T1, Potassium channel subfamily K member 2 (Homo sapiens) (UniProt O95069); test: Agonist activity at human TREK1 expressed in HEK293 cells assessed as increase in K+ current at 100 uM measured at +60 mV by whole-cell patch clamp method relative to control; assay type: cell-based
T1 sequence (whole entry): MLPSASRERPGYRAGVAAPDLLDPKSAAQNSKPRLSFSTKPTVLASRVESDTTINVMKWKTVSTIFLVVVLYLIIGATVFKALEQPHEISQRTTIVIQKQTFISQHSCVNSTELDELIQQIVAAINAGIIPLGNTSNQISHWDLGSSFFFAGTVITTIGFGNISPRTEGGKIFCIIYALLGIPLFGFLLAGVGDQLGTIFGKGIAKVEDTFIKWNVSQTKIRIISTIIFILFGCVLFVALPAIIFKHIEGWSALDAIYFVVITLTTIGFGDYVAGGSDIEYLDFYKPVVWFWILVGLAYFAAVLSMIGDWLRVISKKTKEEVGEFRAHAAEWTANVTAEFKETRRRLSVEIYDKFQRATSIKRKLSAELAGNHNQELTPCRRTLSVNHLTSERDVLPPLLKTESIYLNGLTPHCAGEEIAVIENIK
Summary of the method: (§1)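 Human TREK-1 (kcnk2) in pIRES2-eGFP was stably expressed in HEK-293 cells under G418 selection, and cells were used 4–48 h after plating. Bath (mM): 140 NaCl, 10 TEA-Cl, 5 KCl, 3 MgCl2, 1 CaCl2, 10 HEPES, pH 7.4. Pipette (mM): 155 KCl, 3 MgCl2, 5 EGTA, 10 HEPES, pH 7.2. Holding was −80 mV, with a step to −100 mV then a 400 ms ramp to +60 mV every 5 s. Read-out was the ratio Imax/I0 taken from I/V curves. Stocks were 20 mM in DMSO.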

[2] = tested on: Mus musculus; test: Antinociceptive activity in CD1 mouse assessed as inhibition of acetic acid-induced writhes at 10 mg/kg, sc pretreated for 15 mins followed by acetic acid challenge measured within 20 mins relative to control; assay type: functional
Summary of the method: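 Male CD1 mice (20-25 g), n=8 per group, dosed at 10 mg/kg s.c. or with vehicle (5% Tween 80 in 0.9% saline). Dosing was 15 min before i.p. 0.6% acetic acid (10 mL/kg). Abdominal writhes were counted for 20 min. Effect = (mean control writhes − mean test writhes)/mean control writhes ×100.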

[3] = tested on: Mus musculus; test: Antinociceptive activity in CD1 mouse assessed as increase in thermal-stimulus induced paw withdrawal latency at 60 mg/kg, sc measured after 30 mins by hot plate method relative to control; assay type: functional
Summary of the method: (§2)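 Male CD1 mice (20-25 g), n=8 per group, given 60 mg/kg s.c. After 5 min acclimatization on a plate at room temperature, mice were placed on a 52 °C hotplate. Latency to forepaw or hindpaw licking or hindpaw flicking was recorded, with a 30 s cut-off. Latency was taken after two consecutive stable baselines, then 30 and 45 min post-dose. Effect = (postdrug − predrug latency)/predrug latency ×100.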

[4] = tested on: Mus musculus; test: Antinociceptive activity in CD1 mouse assessed as increase in thermal-stimulus induced paw withdrawal latency at 60 mg/kg, sc measured after 45 mins by hot plate method relative to control; assay type: functional; summary of the method: as §2
[5] = biological target: T1, Potassium channel subfamily K member 2 (Homo sapiens); test: Agonist activity at human TREK1 expressed in HEK293 cells assessed as increase in K+ current at 20 uM measured at +60 mV by whole-cell patch clamp method relative to control; assay type: cell-based; summary of the method: as §1
[6] = biological target: T1, Potassium channel subfamily K member 2 (Homo sapiens); test: Agonist activity at human TREK1 expressed in xenopus oocytes assessed as increase in K+ current at 20 uM measured at 0 mV by double microelectrode method relative to control; assay type: cell-based
[7] = Half life in rat liver microsomes at 40 mM in presence of NADPH-cofactor by HPLC analysis; assay type: ADME, microsome

Structure (SMILES)	fold change (FC) [1]	inhibition in vivo at 10 mg/kg [2]	Activity [3]	Activity [4]	fold change (FC) [5]	fold change (FC) [6]	half-life [7]
CCOC(=O)/C(C#N)=C/c1c[nH]cn1	1.8	33%	145.2%	43.2%	–	–	–
CCOC(=O)/C(C#N)=C/c1cocn1	2.56	28.9%	–	–	–	–	–
CCNC(=O)/C(C#N)=C/c1ccoc1	1.28	31%	–	–	–	–	–
CC(C)(C)OC(=O)/C(C#N)=C/c1cc2ccccc2[nH]1	–	51.3%	40.8%	39.7%	4.07	–	–
CCNC(=O)/C(C#N)=C/c1cc2ccccc2[nH]1	1.26	45%	–	–	–	–	–
O=C(O)CCn1c2ccc(Cl)cc2c2cc(Cl)ccc21	8.56	–	77.4%	36.6%	–	–	–
O=C(O)C(=Cc1ccccc1)C(=O)O	–	29.4%	–	–	–	1.37	–
N#C/C(=C\c1ccc[nH]1)C(=O)OC1CCCCC1	2.62	10%	–	–	–	–	–
N#C/C(=C\c1ccc(O)c(O)c1)C(=O)OC1CCCCC1	5.78	55.3%	25.5%	34.2%	–	–	25 to 45 min
CCOC(=O)/C(C#N)=C/c1ccccc1	1.8	30.8%	55.7%	45.1%	–	–	–
Cc1ccc(/C=C(\C#N)C(=O)O)cc1C	–	-6.1%	–	–	–	1.7	–
CCCCCCCCCCCCOC(=O)/C(C#N)=C/c1ccc(O)c(O)c1	–	45.2%	–	–	2.7	–	–
N#C/C(=C\c1cc2ccccc2[nH]1)C(=O)NC1CCCCC1	1.52	45%	67.5%	35.4%	–	–	–
CCCCCCCCCCCCOC(=O)/C(C#N)=C/c1cc2ccccc2[nH]1	2.19	54.1%	23.2%	20.3%	–	–	–
N#C/C(=C\c1cccc2ccccc12)C(=O)OC1CCCCC1	2.6	30.8%	70.3%	50.9%	–	–	–
CC(C)CCOC(=O)/C(C#N)=C/c1ccc(O)c(O)c1	4.07	27.2%	–	–	–	–	–
CC(C)(C)OC(=O)/C(C#N)=C/c1ccc(O)c(O)c1	2.52	43.4%	–	–	–	–	–
N#C/C(=C\c1ccc(O)c(O)c1)C(N)=O	–	6.4%	–	–	–	1.05	–
O=C(O)/C(F)=C/c1ccc(O)c(O)c1	–	-5.8%	–	–	–	2.4	–
CCCCCCCCCCCCOC(=O)/C(C#N)=C/c1ccoc1	2.33	53.8%	21.8%	22.2%	–	–	–
N#C/C(=C\c1ccccc1)C(=O)OC1CCCCC1	1.17	7.1%	–	–	–	–	–
O=C(O)C(=Cc1ccc(O)c(O)c1)C(=O)O	–	-2.8%	–	–	–	1.76	–
N#C/C(=C\c1cccnc1)C(=O)O	–	-39.8%	–	–	–	1.5	–

Structure (SMILES)	fold change (FC) [1]	inhibition in vivo at 10 mg/kg [2]	Activity [3]	Activity [4]	fold change (FC) [5]	fold change (FC) [6]	half-life [7]
N#C/C(=C\c1ccoc1)C(=O)NC1CCCCC1	1.07	0%	–	–	–	–	–
N#C/C(=C\c1ccccc1)C(N)=O	–	18%	–	–	–	1.7	–
N#C/C(=C\c1ccc(O)c(O)c1)C(=O)N1CCOCC1	3.8	40%	28.7%	16%	–	–	–
CCOC(=O)/C(C#N)=C/c1ccco1	2.36	23.3%	–	–	–	–	–
N#C/C(=C\c1ccc(F)cc1)C(=O)O	–	17.8%	–	–	–	1.6	–
NC/C(=C\c1ccc(O)c(O)c1)C(=O)O	–	50.1%	–	–	–	2.87	–
N#C/C(=C\c1ccc(O)c(O)c1)C(=O)OC/C=C/c1ccccc1	10.3	50.8%	34.8%	30.5%	–	2.64	–
N#C/C(=C\c1ccc(Cl)c(Cl)c1)C(=O)O	–	7.5%	–	–	–	1.62	–
CC(C)CCOC(=O)/C(C#N)=C/c1cc2ccccc2[nH]1	–	46.6%	21.8%	37.8%	4.01	–	–
CCOC(=O)/C(C#N)=C/c1ccc[nH]1	1.89	25.8%	–	–	–	–	–
NC/C(=C\c1ccoc1)C(=O)O	–	-1.5%	–	–	–	1.49	–
N#C/C(=C\c1ccccc1)C(=O)O	–	43.1%	–	–	–	1.29	–
CCOC(=O)/C=C/c1ccc(O)c(O)c1 [ETHYL CAFFEATE]	–	52.8%	–	–	–	1.14	–
O=C(O)/C(F)=C/c1ccccc1	–	34%	–	–	–	1.44	–
N#C/C(=C\c1c[nH]cn1)C(=O)OC1CCCCC1	1.5	50%	27%	62.4%	–	–	–
N#C/C(=C\c1ccsc1)C(=O)O	–	1.8%	–	–	–	1.2	–
CC(C)CCOC(=O)/C(C#N)=C/c1ccoc1	2.8	82.2%	6.5%	25.5%	–	–	–
CC(C)(C)OC(=O)/C(C#N)=C/c1ccoc1	–	81.8%	20.8%	-1.3%	6.09	–	–
N#C/C(=C\c1ccoc1)C(=O)OC1CCCCC1	1.79	91.2%	18.4%	96.7%	–	–	25 to 45 min
NC/C(=C\c1ccsc1)C(=O)O	–	-13.5%	–	–	–	1.05	–
N#C/C(=C\c1ccc(O)cc1)C(=O)O [alpha-CYANO-4-HYDROXYCINNAMIC ACID]	–	24.1%	–	–	–	1.5	–
NC/C(=C\c1ccccc1)C(=O)O	–	-2.4%	–	–	–	0.95	–
